The text below walks through data of PubChem BioAssay.

Unmarked numbers belong to inactive results.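 The calls were made as follows, unless noted: active = growth inhibition above 25% in both replicates, a cutoff set 3 SD above the mean; inconclusive = above 25% in only one replicate; inactive = the rest.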

The first assay is described as follows: OD615 S. cerevisiae growth inhibition, permissive medium, pilot counter-assay, permissive growth control for S. cerevisiae lifespan shortening project (AID 705). To be noted: OD615, 24 h, at 10 µM, stronger effect = higher value. The essentials: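 Material: engineered DeaD yeast; Compound: one dose 10 µM, DMSO 0.25% final; Detection: absorbance (optical density) at 615 nm; Buffer or medium: permissive raffinose/galactose medium; Timing: 24 h exposure, 30 °C.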
As to `CCOC(=O)N1CCN(C(=O)C2CCCN(Cc3nc(-c4ccc(Cl)cc4)oc3C)C2)CC1` (stereo not given), the growth inhibition was 2.57%.

In the case of `CCCCN(C)C(=O)C(Cc1ccccc1)NS(=O)(=O)c1ccc2c(c1)CCC(=O)N2` (stereo not given), the growth inhibition is -18.6%.

Take `COC(=O)c1ccc(OCC(O)CN2CCC(C)CC2)cc1` (stereo not given): the growth inhibition is -2.79%.

With `CCC(=O)Nc1ccc(C(=O)n2nc(C)cc2C)cc1`, the growth inhibition is 15.8%.

For `CC1CCc2nc3ccc(S(=O)(=O)N4CCC(C(=O)NC5CCCC5)CC4)cc3c(C(=O)O)c2C1` (stereo not given), the growth inhibition is -0.78%.

Turning to `COc1ccc(S(=O)(=O)N2CCC(C(=O)N3CCOCC3)CC2)cc1OC`, the growth inhibition is -15.4%.

In the case of `O=C(CCCCn1c(=O)[nH]c2ccccc2c1=O)NCCc1c[nH]c2ccccc12`, the growth inhibition was -16.7%.

Consider `O=C1C(Cl)=C(NCC2CCCO2)C(=O)N1C1CCCCC1` (stereo not given), for which the growth inhibition is -2.76%.

As for `Cc1cc2cc(CNC(=O)c3ccco3)ccc2n1C`, the growth inhibition is -7.55%.

Turning to `CCOC(=O)N1CCN(C(=O)CN(c2cc(Cl)ccc2OC)S(=O)(=O)c2ccccc2)CC1`, the growth inhibition was 6.4%.

On to `O=C(NCCSCc1ccco1)c1ccc(CN2CCOCC2)cc1`, for which the growth inhibition is -10.4%.

Turning to `CC(C)(C)NC(=O)CSc1nc(O)cc(=O)n1-c1ccccc1F`, the growth inhibition was -5.45%.

As to `Cc1sc2nc(CSc3nnc(Cc4cccs4)n3C3CCCCC3)[nH]c(=O)c2c1C`, the growth inhibition is 10.9%.

Turning to `COc1ccccc1C1NC(=O)NC(C)=C1C(=O)Nc1cccc(C)c1C` (stereo not given), the growth inhibition was -5.33%.

For `CC(C)Sc1nnc(Cn2c(=O)sc3ccccc32)n1-c1ccccc1`, the growth inhibition is 1.75%.

Turning to `CCCCC(=O)Nc1ccc(Br)cc1C(=O)O`, the growth inhibition was 5.08%.

As to `c1csc(Cc2nc3ccccc3[nH]2)c1`, the growth inhibition was -8.51%.

As to `Cc1noc(NS(=O)(=O)c2ccc(N3Cc4ccccc4C3=O)cc2)c1C`, the growth inhibition was -3.04%.

Turning to `COCCNC(=O)c1cc2c(=O)n3cccc(C)c3nc2n1C`, the growth inhibition is -9.01%.

With `Cc1ccc(C)c(Cn2c(CN(C)Cc3ccccc3)nc3c2c(=O)n(C)c(=O)n3C)c1`, the growth inhibition is -0.27%.

Turning to `CCOc1ccccc1NC(=O)CSc1nnc(-c2ccccn2)n1Cc1ccco1`, the growth inhibition is -4.62%.

With `Cc1nnc(SCCn2c(N3CCCC(C)C3)nc3c2c(=O)n(C)c(=O)n3C)s1` (stereo not given), the growth inhibition is -11.4%.

As to `CC1Cc2nc(SCC(=O)Nc3ccc4c(c3)OCO4)n(CCc3ccccc3)c(=O)c2S1` (stereo not given), the growth inhibition was -14%.

For the molecule `COc1ccccc1CNC(=O)c1cnc2ccccn2c1=O`, the growth inhibition is -6.47%.

As for `COc1ccccc1NC(=O)CSc1nnc(-c2ccco2)n1Cc1ccco1`, the growth inhibition is 1.41%.

Turning to `COc1ccc(Cl)cc1S(=O)(=O)n1ccnc1C(C)C`, the growth inhibition was -8.68%.

Regarding `O=C(CNS(=O)(=O)c1cccs1)Nc1ccc2c(c1)OCCO2`, the growth inhibition is -22.3%.

For the molecule `O=C(NCCCN1CCOCC1)c1ccco1`, the growth inhibition was -9.93%.

As to `CCCCn1c(=NC(=O)c2cccnc2)c(C(=O)OCC)cc2c(=O)n3ccccc3nc21`, the growth inhibition was -19.8%.

For `Cc1ccc2oc(=O)c3cnn(CC(=O)NCCN4CCOCC4)c3c2c1`, the growth inhibition is -5.79%.

Turning to `Cc1nc(CCNC(=O)COc2ccccc2)cs1`, the growth inhibition is -11%.

In the case of `CC(C)(C)n1nc2c(c1NC(=O)c1ccc(Br)cc1)CS(=O)C2` (stereo not given), the growth inhibition was -8.25%.

In the case of `O=C(NCc1ccc(Cl)cc1)C1CCCN(S(=O)(=O)c2cnc[nH]2)C1` (stereo not given), the growth inhibition was 1.47%.

Turning to `CC1(C)CC(=O)C2=C(C1)OC(N)=C(C#N)C2c1ccc(OC(=O)N2CCOCC2)cc1` (stereo not given), the growth inhibition is -8.71%.

For `CSc1nnc2n(-c3ccc(C)cc3)c(=O)c3c4c(sc3n12)COC(C(C)C)C4` (stereo not given), the growth inhibition is -18.2%.

As to `COCCN1C(=O)c2oc3ccccc3c(=O)c2C1c1ccc(O)c(OC)c1` (stereo not given), the growth inhibition was -9.35%.

For `O=C1NC(=O)C(CC(=O)N(Cc2ccco2)C2(C(=O)NC3CCCCC3)CCCCC2)N1` (stereo not given), the growth inhibition is -7.57%.

Consider `O=C(NCc1cccs1)C1CCCN1S(=O)(=O)c1ccccc1F` (stereo not given), for which the growth inhibition is -2.45%.

With `CCOC(=O)N1CCC(N2C(=O)c3ccccc3C2Nc2cc(OC)c(OC)c(OC)c2)CC1` (stereo not given), the growth inhibition is 6.9%.

With `O=C(O)c1ccc(Cl)c2c1C1C=CCC1C(c1ccccn1)N2` (stereo not given), the growth inhibition is -7.86%.

Another assay in a line: Restrictive medium S. cerevisiae growth inhibition, OD615, pilot screen of yeast lifespan reduction project, restrictive growth control (AID 706;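 active = growth inhibition above a set limit, 3 SD over mean compound inhibition, in both replicates, cut at about 43% in these data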;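 also: modified DeaD lifespan yeast strain shifted to restrictive glucose medium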). To be noted: OD615, 48 h, at 10 µM, stronger effect = higher value. The essentials: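 Buffer or medium: restrictive glucose medium (CSMM-D); test system: modified S. cerevisiae; doses: single dose of 10 µM compound final, 0.25% DMSO; schedule: 48 h compound exposure at 30 °C; detection: absorbance (optical density) measured at 615 nm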
With `CCOC(=O)N1CCN(C(=O)C2CCCN(Cc3nc(-c4ccc(Cl)cc4)oc3C)C2)CC1` (stereo not given), the growth inhibition is -13.2%.

Turning to `CCCCN(C)C(=O)C(Cc1ccccc1)NS(=O)(=O)c1ccc2c(c1)CCC(=O)N2` (stereo not given), the growth inhibition is -11.7%.

As for `COC(=O)c1ccc(OCC(O)CN2CCC(C)CC2)cc1` (stereo not given), the growth inhibition is -3.85%.

As for `CCC(=O)Nc1ccc(C(=O)n2nc(C)cc2C)cc1`, the growth inhibition is 7.33%.

As for `CC1CCc2nc3ccc(S(=O)(=O)N4CCC(C(=O)NC5CCCC5)CC4)cc3c(C(=O)O)c2C1` (stereo not given), the growth inhibition is 10.5%.

`COc1ccc(S(=O)(=O)N2CCC(C(=O)N3CCOCC3)CC2)cc1OC`: the growth inhibition was -6.63%.

For the molecule `O=C(CCCCn1c(=O)[nH]c2ccccc2c1=O)NCCc1c[nH]c2ccccc12`, the growth inhibition was -25.8%.

Turning to `O=C1C(Cl)=C(NCC2CCCO2)C(=O)N1C1CCCCC1` (stereo not given), the growth inhibition was 8.66%.

`Cc1cc2cc(CNC(=O)c3ccco3)ccc2n1C`: the growth inhibition was -15.6%.

Consider `CCOC(=O)N1CCN(C(=O)CN(c2cc(Cl)ccc2OC)S(=O)(=O)c2ccccc2)CC1`, for which the growth inhibition was -12%.

As to `O=C(NCCSCc1ccco1)c1ccc(CN2CCOCC2)cc1`, the growth inhibition was -27%.

In the case of `CC(C)(C)NC(=O)CSc1nc(O)cc(=O)n1-c1ccccc1F`, the growth inhibition was -3.51%.

In the case of `Cc1sc2nc(CSc3nnc(Cc4cccs4)n3C3CCCCC3)[nH]c(=O)c2c1C`, the growth inhibition was 27.6%.

As for `COc1ccccc1C1NC(=O)NC(C)=C1C(=O)Nc1cccc(C)c1C` (stereo not given), the growth inhibition is -10.3%.

As to `CC(C)Sc1nnc(Cn2c(=O)sc3ccccc32)n1-c1ccccc1`, the growth inhibition was -10.2%.

In the case of `CCCCC(=O)Nc1ccc(Br)cc1C(=O)O`, the growth inhibition was -10.9%.

For the molecule `c1csc(Cc2nc3ccccc3[nH]2)c1`, the growth inhibition is -11.8%.

Take `Cc1noc(NS(=O)(=O)c2ccc(N3Cc4ccccc4C3=O)cc2)c1C`: the growth inhibition is 0.35%.

Regarding `COCCNC(=O)c1cc2c(=O)n3cccc(C)c3nc2n1C`, the growth inhibition was -20.7%.

As to `Cc1ccc(C)c(Cn2c(CN(C)Cc3ccccc3)nc3c2c(=O)n(C)c(=O)n3C)c1`, the growth inhibition is -21.5%.

As for `CCOc1ccccc1NC(=O)CSc1nnc(-c2ccccn2)n1Cc1ccco1`, the growth inhibition was 11.5%.

Regarding `Cc1nnc(SCCn2c(N3CCCC(C)C3)nc3c2c(=O)n(C)c(=O)n3C)s1` (stereo not given), the growth inhibition was -13.6%.

Turning to `CC1Cc2nc(SCC(=O)Nc3ccc4c(c3)OCO4)n(CCc3ccccc3)c(=O)c2S1` (stereo not given), the growth inhibition was -23.8%.

On to `COc1ccccc1CNC(=O)c1cnc2ccccn2c1=O`, for which the growth inhibition was 8.2%.

Consider `COc1ccccc1NC(=O)CSc1nnc(-c2ccco2)n1Cc1ccco1`, for which the growth inhibition was 1.92%.

As for `COc1ccc(Cl)cc1S(=O)(=O)n1ccnc1C(C)C`, the growth inhibition was -13%.

`O=C(CNS(=O)(=O)c1cccs1)Nc1ccc2c(c1)OCCO2`: the growth inhibition was -6.7%.

Turning to `O=C(NCCCN1CCOCC1)c1ccco1`, the growth inhibition is -3.09%.

In the case of `CCCCn1c(=NC(=O)c2cccnc2)c(C(=O)OCC)cc2c(=O)n3ccccc3nc21`, the growth inhibition is -15%.

As for `Cc1ccc2oc(=O)c3cnn(CC(=O)NCCN4CCOCC4)c3c2c1`, the growth inhibition is -12%.

For `Cc1nc(CCNC(=O)COc2ccccc2)cs1`, the growth inhibition was -3.25%.

Consider `CC(C)(C)n1nc2c(c1NC(=O)c1ccc(Br)cc1)CS(=O)C2` (stereo not given), for which the growth inhibition was -4.19%.

As for `O=C(NCc1ccc(Cl)cc1)C1CCCN(S(=O)(=O)c2cnc[nH]2)C1` (stereo not given), the growth inhibition is -8.94%.

`CC1(C)CC(=O)C2=C(C1)OC(N)=C(C#N)C2c1ccc(OC(=O)N2CCOCC2)cc1` (stereo not given): the growth inhibition was -10.3%.

In the case of `CSc1nnc2n(-c3ccc(C)cc3)c(=O)c3c4c(sc3n12)COC(C(C)C)C4` (stereo not given), the growth inhibition was -3.12%.

With `COCCN1C(=O)c2oc3ccccc3c(=O)c2C1c1ccc(O)c(OC)c1` (stereo not given), the growth inhibition is -0.41%.

`O=C1NC(=O)C(CC(=O)N(Cc2ccco2)C2(C(=O)NC3CCCCC3)CCCCC2)N1` (stereo not given): the growth inhibition was -7.79%.

For `O=C(NCc1cccs1)C1CCCN1S(=O)(=O)c1ccccc1F` (stereo not given), the growth inhibition is -6.33%.

As for `CCOC(=O)N1CCC(N2C(=O)c3ccccc3C2Nc2cc(OC)c(OC)c(OC)c2)CC1` (stereo not given), the growth inhibition is 8.61%.

With `O=C(O)c1ccc(Cl)c2c1C1C=CCC1C(c1ccccn1)N2` (stereo not given), the growth inhibition was 8.06%.
